Assay results published in ChEMBL document CHEMBL4033760, “Discovery of a Series of Indazole TRPA1 Antagonists” (ACS Med Chem Lett, 2017).
Converted amounts (≈) assume the structure as drawn. The source made the active and inactive calls. The rule behind the calls is not given here.

Assays:
[1] = molecular target: T1, Transient receptor potential cation channel subfamily A member 1 (Homo sapiens, UniProt O75762); test: Inhibition of full length human TRPA1 at a holding potential of 15 mV measured after 1 min by PatchXpress electrophysiology assay
T1 sequence (O75762 whole entry): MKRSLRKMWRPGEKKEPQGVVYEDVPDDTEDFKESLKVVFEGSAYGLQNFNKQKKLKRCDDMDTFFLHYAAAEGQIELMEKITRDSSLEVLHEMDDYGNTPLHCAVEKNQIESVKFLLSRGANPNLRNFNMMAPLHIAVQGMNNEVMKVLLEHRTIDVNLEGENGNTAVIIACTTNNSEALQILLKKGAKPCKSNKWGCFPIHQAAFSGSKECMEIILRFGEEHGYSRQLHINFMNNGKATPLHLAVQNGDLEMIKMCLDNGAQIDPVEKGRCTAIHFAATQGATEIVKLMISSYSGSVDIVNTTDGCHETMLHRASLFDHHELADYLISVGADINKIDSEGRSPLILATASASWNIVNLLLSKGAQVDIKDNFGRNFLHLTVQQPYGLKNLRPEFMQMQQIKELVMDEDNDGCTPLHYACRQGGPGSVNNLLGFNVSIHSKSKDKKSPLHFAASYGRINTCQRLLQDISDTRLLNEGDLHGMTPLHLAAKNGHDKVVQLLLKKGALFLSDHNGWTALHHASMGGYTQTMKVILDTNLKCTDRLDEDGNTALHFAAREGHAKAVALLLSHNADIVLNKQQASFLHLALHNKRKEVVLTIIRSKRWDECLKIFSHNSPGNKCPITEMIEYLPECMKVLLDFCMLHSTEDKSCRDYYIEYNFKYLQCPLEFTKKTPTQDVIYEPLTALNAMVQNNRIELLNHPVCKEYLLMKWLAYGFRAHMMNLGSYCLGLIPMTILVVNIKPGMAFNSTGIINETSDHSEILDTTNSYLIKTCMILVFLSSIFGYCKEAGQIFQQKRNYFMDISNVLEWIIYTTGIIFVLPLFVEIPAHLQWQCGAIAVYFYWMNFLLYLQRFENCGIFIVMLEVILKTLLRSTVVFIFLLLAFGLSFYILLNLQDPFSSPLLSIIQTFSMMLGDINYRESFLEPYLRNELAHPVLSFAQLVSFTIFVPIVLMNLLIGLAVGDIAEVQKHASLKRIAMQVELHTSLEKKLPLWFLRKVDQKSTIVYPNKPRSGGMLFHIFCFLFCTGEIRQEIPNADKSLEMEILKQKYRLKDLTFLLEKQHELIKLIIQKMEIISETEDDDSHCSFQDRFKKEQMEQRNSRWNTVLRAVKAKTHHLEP
Summary of the method: (§1)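 Medium-throughput PatchXpress electrophysiology on HEK293-T-rex cells expressing TRPA1 (human line; selected compounds also run in a rat TRPA1 line).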

[2] = molecular target: T2, Transient receptor potential cation channel subfamily A member 1 (Rattus norvegicus, UniProt Q6RI86); test: Inhibition of full length rat TRPA1 at a holding potential of 15 mV measured after 1 min by PatchXpress electrophysiology assay; summary of the method: as §1
T2 sequence (Q6RI86 whole entry): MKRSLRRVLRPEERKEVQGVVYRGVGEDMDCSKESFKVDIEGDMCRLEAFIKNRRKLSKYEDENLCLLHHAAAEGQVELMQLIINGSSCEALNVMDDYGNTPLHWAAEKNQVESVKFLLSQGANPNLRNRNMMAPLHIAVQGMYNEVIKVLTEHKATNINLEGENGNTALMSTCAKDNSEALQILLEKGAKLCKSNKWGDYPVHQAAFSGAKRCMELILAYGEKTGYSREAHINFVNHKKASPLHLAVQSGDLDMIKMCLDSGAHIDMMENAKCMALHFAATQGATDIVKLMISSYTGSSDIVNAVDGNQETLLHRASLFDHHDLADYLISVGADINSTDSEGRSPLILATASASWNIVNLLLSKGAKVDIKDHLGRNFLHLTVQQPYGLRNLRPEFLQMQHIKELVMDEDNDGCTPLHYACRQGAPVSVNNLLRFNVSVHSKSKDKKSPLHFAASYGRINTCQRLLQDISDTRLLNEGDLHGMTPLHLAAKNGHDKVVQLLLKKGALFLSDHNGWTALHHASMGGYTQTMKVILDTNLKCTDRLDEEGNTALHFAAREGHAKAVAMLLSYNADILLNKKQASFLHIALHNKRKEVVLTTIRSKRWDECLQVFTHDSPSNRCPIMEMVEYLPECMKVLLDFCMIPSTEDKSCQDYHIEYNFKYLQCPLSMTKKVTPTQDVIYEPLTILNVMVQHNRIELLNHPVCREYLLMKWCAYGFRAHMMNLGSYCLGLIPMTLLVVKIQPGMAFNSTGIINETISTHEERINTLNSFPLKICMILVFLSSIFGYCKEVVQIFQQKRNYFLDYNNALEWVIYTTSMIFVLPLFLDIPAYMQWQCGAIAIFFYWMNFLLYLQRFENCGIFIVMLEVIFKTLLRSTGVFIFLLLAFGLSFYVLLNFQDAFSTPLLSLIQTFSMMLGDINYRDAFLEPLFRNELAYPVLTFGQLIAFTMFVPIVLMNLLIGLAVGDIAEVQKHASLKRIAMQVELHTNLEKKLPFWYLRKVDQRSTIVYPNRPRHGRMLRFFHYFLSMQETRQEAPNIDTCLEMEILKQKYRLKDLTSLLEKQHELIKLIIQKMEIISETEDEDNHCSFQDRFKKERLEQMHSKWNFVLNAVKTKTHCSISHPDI

[3] = molecular target: Voltage-gated potassium channel, KQT; KCNQ2(Kv7.2)/KCNQ3(Kv7.3) (Homo sapiens, UniProt O43525+O43526); test: Activation of KCNQ2/3 (unknown origin); assay type: protein-complex assay
[4] = molecular target: T3, Potassium voltage-gated channel subfamily KQT member 1 (Homo sapiens, UniProt P51787); test: Inhibition of KCNQ1 (unknown origin)
T3 sequence (P51787 whole entry): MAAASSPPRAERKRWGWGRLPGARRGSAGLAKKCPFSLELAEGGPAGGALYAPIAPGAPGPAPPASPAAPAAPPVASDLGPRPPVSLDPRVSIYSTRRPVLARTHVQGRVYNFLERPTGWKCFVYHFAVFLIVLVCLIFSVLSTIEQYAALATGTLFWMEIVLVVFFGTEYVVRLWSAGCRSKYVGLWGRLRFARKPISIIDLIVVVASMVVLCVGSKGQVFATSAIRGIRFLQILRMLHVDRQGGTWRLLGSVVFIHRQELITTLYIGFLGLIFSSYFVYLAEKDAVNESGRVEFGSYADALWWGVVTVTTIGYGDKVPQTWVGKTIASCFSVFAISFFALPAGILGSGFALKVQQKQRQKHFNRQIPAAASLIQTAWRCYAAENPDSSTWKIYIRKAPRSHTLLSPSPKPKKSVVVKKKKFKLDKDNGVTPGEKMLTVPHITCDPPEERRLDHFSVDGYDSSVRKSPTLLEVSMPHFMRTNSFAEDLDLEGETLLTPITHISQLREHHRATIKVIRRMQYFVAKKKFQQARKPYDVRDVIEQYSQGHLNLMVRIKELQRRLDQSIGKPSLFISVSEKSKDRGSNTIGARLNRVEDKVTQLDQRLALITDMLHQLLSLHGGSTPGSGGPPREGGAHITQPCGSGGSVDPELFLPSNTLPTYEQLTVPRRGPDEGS

[5] = Intrinsic clearance in human liver microsomes; assay type: ADME, microsome; settings: read-out: CLH
[6] = Intrinsic clearance in rat liver microsomes; assay type: ADME, microsome; settings: read-out: CLH
MDR1 [7] = test: Permeability across basolateral to apical side in RRCK cells expressing MDR1; assay type: ADME, cell-based, Canis lupus familiaris, MDCKII-LE; settings: dog, MDCK-MDR1; read-out: permeability
MDR1 [8] = test: Permeability across apical to basolateral side in RRCK cells expressing MDR1; assay type: ADME, cell-based, Canis lupus familiaris, MDCKII-LE; settings: dog, MDCK-MDR1; read-out: permeability
[9] = Aqueous solubility of the compound by kinetic miniaturized shakeflask method; assay type: physicochemical; settings: buffer
Summary of the method: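 Kinetic miniaturized shake-flask method, starting from a DMSO stock solution.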

[10] = molecular target: T1, Transient receptor potential cation channel subfamily A member 1; test: Antagonist activity at human TRPA1 by calcium flux based FLIPR assay
Summary of the method: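 High-throughput antagonist-mode FLIPR Ca2+ imaging screen of the internal library in 384-well format; hits confirmed by single-rig electrophysiology.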

[11] = molecular target: Sodium channel protein type 5 subunit alpha (Homo sapiens, UniProt Q14524); test: Inhibition of Nav1.5 (unknown origin)
Sodium channel protein type 5 subunit alpha, sequence (Q14524 whole entry): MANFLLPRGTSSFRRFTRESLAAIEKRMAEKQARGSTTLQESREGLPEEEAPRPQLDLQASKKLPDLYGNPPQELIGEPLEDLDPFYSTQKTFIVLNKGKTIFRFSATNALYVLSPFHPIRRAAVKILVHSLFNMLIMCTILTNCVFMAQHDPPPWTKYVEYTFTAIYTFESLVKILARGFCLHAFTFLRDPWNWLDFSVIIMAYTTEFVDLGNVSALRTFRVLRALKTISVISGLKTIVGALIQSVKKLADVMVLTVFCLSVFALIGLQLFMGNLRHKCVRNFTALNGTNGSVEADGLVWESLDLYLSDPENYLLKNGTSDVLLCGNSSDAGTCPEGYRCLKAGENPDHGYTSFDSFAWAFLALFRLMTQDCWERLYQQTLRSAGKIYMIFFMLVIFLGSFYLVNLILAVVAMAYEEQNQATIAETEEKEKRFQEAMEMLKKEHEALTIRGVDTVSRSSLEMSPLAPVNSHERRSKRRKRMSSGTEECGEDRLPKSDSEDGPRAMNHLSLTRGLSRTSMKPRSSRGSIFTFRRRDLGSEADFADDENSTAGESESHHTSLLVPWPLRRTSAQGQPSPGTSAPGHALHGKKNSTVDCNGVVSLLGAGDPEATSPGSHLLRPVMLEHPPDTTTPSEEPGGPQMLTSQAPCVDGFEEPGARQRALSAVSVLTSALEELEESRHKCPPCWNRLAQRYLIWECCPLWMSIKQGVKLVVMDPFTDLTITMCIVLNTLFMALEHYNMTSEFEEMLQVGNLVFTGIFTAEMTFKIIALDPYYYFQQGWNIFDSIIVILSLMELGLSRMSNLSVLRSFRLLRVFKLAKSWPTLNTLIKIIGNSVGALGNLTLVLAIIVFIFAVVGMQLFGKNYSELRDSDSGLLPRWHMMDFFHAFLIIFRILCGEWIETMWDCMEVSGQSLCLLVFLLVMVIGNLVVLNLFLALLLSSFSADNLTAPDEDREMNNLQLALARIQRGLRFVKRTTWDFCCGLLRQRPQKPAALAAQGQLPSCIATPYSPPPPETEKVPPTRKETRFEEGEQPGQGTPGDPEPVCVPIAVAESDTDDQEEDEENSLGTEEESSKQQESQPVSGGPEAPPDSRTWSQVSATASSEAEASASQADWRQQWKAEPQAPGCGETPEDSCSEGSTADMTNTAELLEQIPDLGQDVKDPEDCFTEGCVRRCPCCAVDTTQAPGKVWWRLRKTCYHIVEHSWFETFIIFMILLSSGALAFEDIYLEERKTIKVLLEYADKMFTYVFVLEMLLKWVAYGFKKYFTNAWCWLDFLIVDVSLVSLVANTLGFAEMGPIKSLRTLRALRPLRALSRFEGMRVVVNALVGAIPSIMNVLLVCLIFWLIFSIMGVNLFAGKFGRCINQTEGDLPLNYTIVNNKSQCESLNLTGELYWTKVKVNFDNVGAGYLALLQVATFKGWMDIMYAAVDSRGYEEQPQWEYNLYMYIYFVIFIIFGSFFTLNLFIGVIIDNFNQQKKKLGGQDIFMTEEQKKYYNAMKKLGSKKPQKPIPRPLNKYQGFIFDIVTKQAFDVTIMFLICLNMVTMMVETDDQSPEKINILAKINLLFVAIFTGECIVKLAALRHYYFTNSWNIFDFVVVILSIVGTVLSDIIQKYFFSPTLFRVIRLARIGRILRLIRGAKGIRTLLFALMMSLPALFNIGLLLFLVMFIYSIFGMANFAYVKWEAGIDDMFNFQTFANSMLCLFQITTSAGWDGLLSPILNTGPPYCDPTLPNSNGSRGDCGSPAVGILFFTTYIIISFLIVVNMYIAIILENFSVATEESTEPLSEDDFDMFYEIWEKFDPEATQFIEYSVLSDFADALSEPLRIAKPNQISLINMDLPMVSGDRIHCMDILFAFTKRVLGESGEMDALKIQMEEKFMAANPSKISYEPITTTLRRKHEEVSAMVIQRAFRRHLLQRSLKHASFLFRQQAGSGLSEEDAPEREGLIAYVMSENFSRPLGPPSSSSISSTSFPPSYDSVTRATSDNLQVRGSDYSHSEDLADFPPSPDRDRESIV

[12] = molecular target: Sodium channel protein type 9 subunit alpha (Homo sapiens, UniProt Q15858); test: Inhibition of Nav1.7 (unknown origin)
[13] = molecular target: Transient receptor potential cation channel subfamily V member 1 (Homo sapiens, UniProt Q8NER1); test: Inhibition of TRPV1 (unknown origin)
Transient receptor potential cation channel subfamily V member 1, sequence (Q8NER1 whole entry): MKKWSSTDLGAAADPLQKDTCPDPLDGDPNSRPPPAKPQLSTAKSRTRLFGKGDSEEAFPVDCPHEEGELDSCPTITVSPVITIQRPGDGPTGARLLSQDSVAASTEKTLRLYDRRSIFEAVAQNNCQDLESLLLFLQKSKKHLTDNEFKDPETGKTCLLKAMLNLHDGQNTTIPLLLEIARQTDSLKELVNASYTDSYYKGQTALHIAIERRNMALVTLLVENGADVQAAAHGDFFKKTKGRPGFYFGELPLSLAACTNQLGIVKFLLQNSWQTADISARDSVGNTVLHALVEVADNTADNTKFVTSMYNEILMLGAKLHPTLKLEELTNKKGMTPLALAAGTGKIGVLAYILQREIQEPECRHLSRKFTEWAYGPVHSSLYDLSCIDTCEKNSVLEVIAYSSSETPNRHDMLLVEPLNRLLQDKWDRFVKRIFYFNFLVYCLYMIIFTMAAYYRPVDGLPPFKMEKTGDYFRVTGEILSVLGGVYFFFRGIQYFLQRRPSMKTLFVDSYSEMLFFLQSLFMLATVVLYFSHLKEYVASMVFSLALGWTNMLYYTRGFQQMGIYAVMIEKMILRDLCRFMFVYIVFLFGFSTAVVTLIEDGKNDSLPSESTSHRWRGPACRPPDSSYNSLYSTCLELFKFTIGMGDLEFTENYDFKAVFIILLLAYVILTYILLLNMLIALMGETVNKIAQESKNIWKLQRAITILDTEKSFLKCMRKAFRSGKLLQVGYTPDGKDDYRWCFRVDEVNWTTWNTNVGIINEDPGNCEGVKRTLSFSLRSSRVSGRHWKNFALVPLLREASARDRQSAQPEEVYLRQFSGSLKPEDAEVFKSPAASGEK

[14] = molecular target: T2, Transient receptor potential cation channel subfamily A member 1; test: Inhibition of rat TRPA1 at a holding potential of 15 mV measured after 1 min by whole-cell manual patch clamp electrophysiology assay
Rattus norvegicus [15] = test: Anti-inflammatory activity in po dosed Sprague-Dawley rat assessed as reduction in flinching dosed 2 hrs prior to subcutaneous administration of AITC in right hand paw measured for 30 mins; assay type: functional
Summary of the method: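 Oral dosing in rats; AITC then given subcutaneously into the right hind paw. Paw flinching is scored, and the minimum effective dose is taken as the lowest dose giving a significant reduction.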

Rattus norvegicus [16] = test: Suppression of cinnamaldehyde-induced flare response in Sprague-Dawley rat at 10 to 100 mg/kg administered systemically measured after 75 mins by recording blood flow for 30 mins by laser Doppler sonography method; assay type: functional, organism-based
Summary of the method: (§2)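 Rats dosed orally at 10, 30 and 100 mg/kg, with mean systemic concentrations measured. Flare is induced by cinnamaldehyde and blood flow read by laser Doppler sonography, compared against vehicle and a TRPV1 antagonist given as a mechanistic comparator.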

Blood = test: Drug level in Sprague-Dawley rat blood at 10 to 100 mg/kg, po; assay type: ADME, organism-based; settings: in vivo, read-out: Drug uptake; summary of the method: as §2
[17] = molecular target: Voltage-gated inwardly rectifying potassium channel KCNH2 (Homo sapiens, UniProt Q12809)
MDCKII-LE = test: Permeability in RRCK cells expressing MDR1; settings: dog
[18] = molecular target: Transient receptor potential cation channel subfamily A member 1 (Rattus norvegicus) (UniProt Q6RI86); settings: 1 uM
Transient receptor potential cation channel subfamily A member 1 (Rattus norvegicus), sequence (Q6RI86 whole entry): as the sequence (Q6RI86 whole entry) above

[19] = Inhibition of full length opossum TRPA1 at a holding potential of 15 mV measured after 1 min by PatchXpress electrophysiology assay; set-up: species or system Monodelphis domestica
[20] = Inhibition of full length opossum TRPA1 hS5 chimera at a holding potential of 15 mV measured after 1 min by PatchXpress electrophysiology assay; set-up: species or system Monodelphis domestica
[21] = molecular target: T1, Transient receptor potential cation channel subfamily A member 1; test: Inhibition of full length human TRPA1 oS5 chimera at a holding potential of 15 mV measured after 1 min by PatchXpress electrophysiology assay
Rattus norvegicus [22] = test: Suppression of cinnamaldehyde-induced flare response in Sprague-Dawley rat at 50 mg/ml administered topically measured after 60 mins by recording blood flow for 30 mins by laser Doppler sonography method; assay type: functional
Summary of the method: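 Compound formulated in vehicle, applied topically to rat skin at 50 mg/mL and left for a set time. Then 20% v/v cinnamaldehyde in the same vehicle is applied at that site, and local blood flow is measured by laser Doppler sonography. Free plasma concentrations are also determined.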

[23] = Permeability in Sprague-Dawley rat skin; assay type: ADME, Zone of skin; settings: read-out: permeability (converted)
Summary of the method: (§3)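 Skin flux study after topical administration. Skin permeability is given in cm/h, and compound concentrations are measured separately in the epidermal and dermal layers, expressed as μg/g.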

[24] = Drug level in Sprague-Dawley rat skin epidermal layer; assay type: ADME, Skin epidermis; settings: in vivo; summary of the method: as §3
[25] = Drug level in Sprague-Dawley rat skin dermal layer; assay type: ADME, Dermis; settings: in vivo; summary of the method: as §3
[26] = Unbound fraction in Sprague-Dawley rat plasma

| SMILES | IC50 [1] [nM] | IC50 [2] [nM] | other results |
| --- | --- | --- | --- |
| N#Cc1ccc(-c2n[nH]c3cc(OC(F)(F)F)ccc23)cn1 | 1180 | 271 |  |
| N#Cc1ccc(-c2n[nH]c3cc(OC(F)(F)F)ccc23)s1 | 74 | 80 |  |
| Clc1ccc(Nc2n[nH]c3ccccc23)cc1 | 11700 |  |  |
| Fc1ccc(-c2n[nH]c3cc(C(F)(F)F)ccc23)cc1F | 2100 | 329 |  |
| CN(c1ccc(Cl)nc1)c1nn(C)c2cc(C(F)(F)F)ccc12 | > 10000 |  |  |
| FC(F)(F)c1ccc2c(Nc3ccc(Cl)cc3)n[nH]c2c1 | 42 | 9 |  |
| Fc1ccc(Nc2n[nH]c3cc(OC(F)(F)F)cnc23)nc1 | 2540 | 813 |  |
| CN(c1ccc(Cl)nc1)c1n[nH]c2cc(C(F)(F)F)ccc12 | > 10000 |  |  |
| Fc1ccc(Nc2n[nH]c3cc(-c4ccc(F)c(F)c4)ccc23)cc1F | 3700 |  |  |
| COCCNC(=O)c1ccc2c(-c3ccc(C#N)cc3)n[nH]c2c1 | 2670 | 453 |  |
| Fc1ccc2[nH]c(-c3n[nH]c4cc(OC(F)(F)F)ccc34)cc2c1 | 748 | 116 |  |
| Fc1ccc(Nc2n[nH]c3cc(C(F)(F)F)ccc23)cc1F | 53 | 9 |  |
| FC(F)(F)c1ccc2c(Nc3ccc(Cl)nc3)n[nH]c2c1 | 550 |  | EC50 [3]: 37 nM; IC50 [4]: 2600 nM; IC50 [10]: 2500 nM; IC50 [11]: 8520 nM; IC50 [13]: > 30000 nM; IC50 [17]: > 100000 nM |
| Fc1ccc(Nc2n[nH]c3cc(OC(F)(F)F)cnc23)cc1F | 20 | 11 | IC50 [19]: > 30000 nM; IC50 [20]: 132 nM; IC50 [21]: 16000 nM; microsomal CLint [5]: 73 µL/min/mg; microsomal CLint [6]: 99 µL/min/mg; Papp B→A (MDR1 [7]): 7 ×10⁻⁶ cm/s; Papp A→B (MDR1 [8]): 2 ×10⁻⁶ cm/s; solubility kinetic [9]: 1.6 µg/mL (≈ 4.85 µM); IC50 [10]: 330 nM; IC50 [11]: 18200 nM; IC50 [12]: 8700 nM; IC50 [13]: > 30000 nM; IC50 [14]: 11 nM; Activity (Rattus norvegicus [22]): Active; Papp [23]: 0.00333 ×10⁻⁶ cm/s; Drug uptake [24]: 304 µg/g; Drug uptake [25]: 20 µg/g; Drug uptake(free) [26]: 7 to 59 nM |
| FC(F)(F)c1ccc2c(Nc3ccc(C(F)(F)F)nc3)n[nH]c2c1 | > 10000 |  |  |
| Fc1ccc(Nc2n[nH]c3cc(-c4ccccc4OC(F)(F)F)ccc23)cc1F | 1200 |  |  |
| Fc1ccc(-c2n[nH]c3cc(OC(F)(F)F)cnc23)cc1 | 257 | 216 |  |
| Fc1ccc(-c2n[nH]c3cc(NC4CCN(CC5CC5)CC4)cnc23)cc1 | 4630 | 1850 |  |

Now from value to molecule, other results behind:

| IC50 [1] [nM] | IC50 [2] [nM] | SMILES | other results |
| --- | --- | --- | --- |
| 686 | 246 | N#Cc1ccc(-c2n[nH]c3cc(OC(F)(F)F)ccc23)cc1 | EC50 [3]: > 30000 nM; IC50 [4]: > 3000 nM; microsomal CLint [5]: < 8 µL/min/mg; microsomal CLint [6]: 58 µL/min/mg; Papp B→A (MDR1 [7]): 8 ×10⁻⁶ cm/s; Papp A→B (MDR1 [8]): 4 ×10⁻⁶ cm/s; solubility kinetic [9]: 4.8 µg/mL (≈ 15.8 µM); IC50 [10]: > 10000 nM; IC50 [11]: 17300 nM; IC50 [12]: 17700 nM; IC50 [13]: > 30000 nM; IC50 [14]: 195 nM; Activity (Rattus norvegicus [15]): Dose-dependent effect; minimal effective dose (Rattus norvegicus [15]; read-out: MED): 100 mg/kg; Activity (Rattus norvegicus [16]): Active; concentration (Blood): 11 to 52 nM; IC50 [17]: > 30000 nM; Papp (MDCKII-LE): < 0.1 ×10⁻⁶ cm/s |
| 450 | 255 | Fc1ccc(-c2n[nH]c3cc(C(F)(F)F)cnc23)cc1F |  |
| 38 | 23 | Fc1ccc(Nc2n[nH]c3cc(C(F)(F)F)cnc23)cc1F |  |
| 134 | 128 | Fc1ccc(-c2n[nH]c3cc(OC(F)(F)F)cnc23)cc1F |  |
| 111 | 49 | Fc1ccc(Nc2n[nH]c3cc(Cl)ccc23)cc1F |  |
| 131 | < 100 | Fc1ccc(Nc2n[nH]c3cc(OC(F)(F)F)ccc23)cc1F | inhibition [18]: 96% |
| 645 |  | Fc1ccc(Nc2n[nH]c3cc(C(F)(F)F)ncc23)cc1F |  |
| > 10000 |  | Cn1nc(Nc2ccc(Cl)nc2)c2ccc(C(F)(F)F)cc21 |  |
| 91 | 8 | Fc1ccc2[nH]c(-c3n[nH]c4cc(OC(F)(F)F)cnc34)cc2c1 |  |
